Results gathered from unrelated publications.
Each line is one published result; the experiments were not run side by side.
Organism: Plasmodium falciparum
Observed: parasite growth

Structure (SMILES) | assay | system | conditions | IC50
C[C@H]1[C@@H](O)O[C@@H]2O[C@@]3(C)CC[C@H]4[C@H](C)CC[C@@H]1[C@@]24OO3 | – | 3D7 | 72 h, blood stage | 5.8 nM
C[C@@H]1CC[C@H]2[C@@H](C)C(=O)O[C@@H]3O[C@@]4(C)CC[C@@H]1[C@]32OO4 | – | D6 | 72 h, blood stage | 0.0047 µg/mL
CN1CCN(C2CCN(c3nccc4[nH]c(-c5cc(F)cc(F)c5)nc34)CC2)CC1 | – | NF54 | blood stage | < 100 nM
CCN(CC)CCCC(C)Nc1ccnc2cc(Cl)ccc12 (centres unmarked) | LDH | – | – | 206 nM
Cc1onc(-c2ccccc2)c1-c1ccc(S(N)(=O)=O)cc1 | SYBR Green | – | blood stage | > 100000 nM
O=C(Nc1cc(F)ccc1C(=O)O)c1ccc(-c2ccccc2)cc1 | resazurin | NF54 | 48 h, gametocyte | 105 nM
Cc1ccc2c(c1C)NC(=O)[C@]21NN=C(c2ccccc2)S1 | SYBR Green | – | blood stage | 960 nM
O=C(O)c1ccccc1NC(=O)c1ccccc1-c1ccccc1 | resazurin | NF54 | 48 h, gametocyte | > 10000 nM
C/C=C/C=C/C=C/c1c(O)cc(CC=C(C)C)c(O)c1C=O | – | D6 | 72 h, blood stage | 1.8 µg/mL
CCN(CC)CCCC(C)Nc1ccnc2cc(Cl)ccc12 (centres unmarked) | – | NF54 | blood stage | 8 nM
Oc1cccc(C(Nc2nccs2)c2ccc3cccnc3c2O)c1 (centres unmarked) | SYBR Green | – | blood stage | 1200 nM
COc1cccc2c(-c3ccc4c(c3O)[C@@H](C)N[C@H](C)C4)c(C)cc(OC)c12 | SYBR Green | NF54 | blood stage | 1330 nM
Brc1ccc2c(c1)nc(C1CCNCC1)n2Cc1ccccc1 | – | NF54 | blood stage | 28 nM
C[C@@H]1CC[C@H]2[C@@H](C)C(=O)O[C@@H]3O[C@@]4(C)CC[C@@H]1[C@]32OO4 | – | D6 | blood stage | 0.0085 µg/mL
Cc1cccc(C(=O)O)c1NC(=O)c1ccc(-c2ccccc2)cc1 | resazurin | NF54 | 48 h, gametocyte | 1140 nM
C#CCCCCCCCCC=CCC(O)CC(O)CO (centres unmarked) | – | W2 | drug-resistant strain, blood stage | > 47.6 µg/mL
Clc1ccc2c(c1)nc(NCCN1CCOCC1)n2Cc1ccccc1 | – | NF54 | blood stage | 8520 nM
C[C@@H]1CC[C@H]2[C@@H](C)C(=O)O[C@@H]3O[C@@]4(C)CC[C@@H]1[C@]32OO4 | – | W2 | drug-resistant strain, blood stage | 15 nM
FC(F)(F)c1ccc2c(c1)nc(N1CCNCC1)n2Cc1ccccc1 | – | NF54 | blood stage | 310 nM
CN1CCC(NCc2cccc(-c3ccc(S(=O)(=O)NCc4ccccc4)cc3)c2)CC1 | SYBR Green | – | blood stage | 593 nM
CC[C@@H](C)[C@H]1O[C@@H](c2c(O)c(-c3ccccc3)cn(O)c2=O)[C@H](C)C[C@@H]1C | – | D6 | 72 h, blood stage | 0.33 µg/mL

Structure (SMILES) | assay | system | conditions | IC50
COC(=O)c1cccc(-c2nc3c(N4CCC(N5CCN(C)CC5)CC4)nccc3[nH]2)c1 | – | NF54 | blood stage | < 100 nM
COc1cc(NC(C)CCCNCOC(=O)NCCCC(C)Nc2cc(OC)cc3cccnc23)c2ncccc2c1.Cl.Cl (centres unmarked) | – | W2 | drug-resistant strain, blood stage | 2.7 µg/mL
O=C(Nc1ccc(F)cc1C(=O)O)c1ccc(-c2ccccc2)cc1 | – | NF54 | 48 h, blood stage | > 10000 nM
Cc1ccc(-c2ccc3ncc4c(c3c2)n(-c2cccc(C(F)(F)F)c2)c(=O)n4C)cn1 | resazurin | 3D7 | gametocyte | < 100 nM
O[C@@H](c1cc(C(F)(F)F)nc2c(C(F)(F)F)cccc12)[C@H]1CCCCN1 | SYBR Green | – | blood stage | 17 nM
Cc1cccc(C(=O)O)c1NC(=O)c1ccccc1-c1ccccc1 | resazurin | NF54 | 48 h, gametocyte | > 10000 nM
Clc1ccc2c(nc(N3CCNCC3)n2Cc2ccccc2)c1-c1ccccc1 | – | NF54 | blood stage | 3650 nM
CCN(CC)CCCC(C)Nc1ccnc2cc(Cl)ccc12 (centres unmarked) | ELISA | 3D7 | blood stage | 7.4 nM
CO[C@H]1/C=C/O[C@@]2(C)Oc3c(C)c(O)c4c(O)c(c(/C=N/N5CCN(C)CC5)c(O)c4c3C2=O)NC(=O)/C(C)=C\C=C[C@H](C)[C@H](O)[C@@H](C)[C@@H](O)[C@@H](C)[C@H](OC(C)=O)[C@@H]1C | SYBR Green | – | blood stage | 7810 nM
COc1ccc2[nH]c(-c3ccc(Cc4ccc(OC(F)(F)F)cc4)cc3)c(C)c(=O)c2c1 | – | 3D7 | blood stage | > 350 nM
CCCCCCCCCCCCCC(O)CC(O)CO (centres unmarked) | – | D6 | blood stage | 28.2 µg/mL
N=C(N)NCCCCC(=O)Nc1cc(C(F)(F)F)cc(NC(=O)c2cc(C(=O)Nc3cc(C(F)(F)F)cc(NC(=O)CCCCNC(=N)N)c3O[C@@H]3CCNC3)ncn2)c1O[C@@H]1CCNC1 | SYBR Green | – | blood stage | 670 nM
C[C@@H]1CN(c2nc3cc(Cl)ccc3n2Cc2ccccc2)C[C@H](C)N1 | – | NF54 | blood stage | 216 nM
CCN(CC)CCCC(C)Nc1ccnc2cc(Cl)ccc12 (centres unmarked) | – | D6 | blood stage | 10 nM
Cc1cc(NCCc2ccccc2)nc(N=C(N)Nc2ccc(Cl)cc2)n1 | SYBR Green | – | blood stage | 280 nM
c1ccc(Cn2c(N3CCNCC3)nc3cc(-c4ccccc4)ccc32)cc1 | – | NF54 | blood stage | 6960 nM
COC1=CC(c2ccc[nH]2)=NC1=Cc1ccc(CCCCCCCCCCCO)[nH]1 | – | D6 | blood stage | 59 nM
C[C@@]12CC[C@@H](O)[C@]3(C)C4=CC(=O)OCC4=C[C@@H](OC1=O)C23 (some centres unmarked) | – | D6 | 72 h, blood stage | 0.9 µg/mL
NCCNc1nc2cc(Cl)ccc2n1Cc1ccccc1 | – | NF54 | blood stage | 245 nM
O=C(Nc1ccnc(C(F)(F)F)c1)Nc1cccc2c1OC(F)(F)O2 | – | NF54 | blood stage | 700 nM
